Measured values as given in the RNAGym collection of RNA variant scans (doi:10.1126/science.aae0568).
This sample holds only a part of the variants without activity.

B1: tRNA (parent)
chain: GUUCCGUUGGCGUAAUGGUAACGCGUCUCCCUCCUAAGGAGAAGACUGCGGGUUCGAGUCCCGUACGGAACG

Variants of: B1
Test: yeast fitness relative to wild type (ratio to wild type); higher = fitter; tRNA-Arg(CCU), competitive growth, 37 C, YPD
Procedure, shortened: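 Amplicons of the tRNA-Arg(CCU) gene were sequenced, 100-nucleotide paired-end, from the start population and from each end population of a pooled yeast competition. The competition, in six parallel replicates, lasted 24 hours in YPD at 37°C. Fitness relative to wild type was calculated from changes in genotype frequencies. Genotypes had to have ≥ 100 starting reads, and estimates < 0.5 were set to 0.5.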

Compared with GUUCCGUUGGCGUAAUGGUAACGCGUCUCUCUCCUCAGGAGAAGACUGCGGGUUCGAGUCCCGUACGGUACG [C30U A36C A69U], GUUCCGUUGGCGUAAUGGUAACGCGUCUCUAUCCUAAGGUGAAGACUGAGGGUUCGAGUCCCGUACGGAACG [C30U C31A A40U C49A] is higher in yeast fitness: no more than 0.5 for the first, 0.682 for the second.

Going from GUUCCGUUGGCGUAAUGGUAACGCGUCUCUGUCCUAAGGAGACGACUGCGAGUUCGAGUCCCGUACGGAACG [C30U C31G A43C G51A] to GUUCCGUUGGCGUAAUGGUAACGCGUCUCUCUACUAAGGAGAGGACUGCGGGUUCGAGUCCCGUACGGAACG [C30U C33A A43G], the yeast fitness falls from 0.565 to no more than 0.5.

Compared with GUUCCGUUGGCGUAAUGGUAACGCGUCUCUCUCCUAAGGAGAAGCCUGCGGGUUCGAGUCCCGUACGGAACG [C30U A45C], GUUCCGUUGGCGUAAUGGUAACGCGUCUCUCUCCUAAGGAGAAGGCUGCGGGUUCGAGUCCCGUACGGAACG [C30U A45G] is higher in yeast fitness: 0.72 for the first, 0.781 for the second.

Compared with GUUCCGUUGGCGUAAUGGUAACGCGUCUCUCUCCUCAGGAGAAGACUGCGGAUUGGAGUCCCGUACGGAACG [C30U A36C G52A C55G], GUUCCGUUGGCGUAAUGGUAACGCGUCUCUCUCCUCAGGAGAAGACUGCGGGUUCGAGUCCCGUACUGAACG [C30U A36C G67U] is higher in yeast fitness: no more than 0.5 for the first, 0.639 for the second.

First: GUUCCGUUGGCGUAAUGGUAACGCGUCUCUGUCCAAAGGAGAAGACUGCGGGUUCGAGUCCCGUACGGAACG [C30U C31G U35A]
Second: GUUCCGUUGGCGUAAUGGUAACGCGUCUCUGUCCUCAGGAGAAGACUGCGGGUACGAGUCCCGUACGGAACG [C30U C31G A36C U54A]
The yeast fitness of the first is lower: 0.62 for the first, 0.674 for the second.

Compared with GUUCCGUUGGCGUAAUGGUAACGCGUCUCUCUCCUACGGAGAAGACUGCGGGUUCGAGUCCCGUACGGAACG [C30U A37C], GUUCCGUUGGCGUAAUGGUAACGCGUCUCUCUCCUAGGGAGAAGACUGCGGGUUCGAGUCCCGUACGGAACG [C30U A37G] is lower in yeast fitness: 0.729 for the first, 0.656 for the second.

First: GUUCCGUUGGCGUAAUGGUAACGCGUCUCUCUCCUGGGGAGAAGACUGCGGGUUCGAGUCCCGUACGGAACG [C30U A36G A37G]
Second: GUUCCGUUGGCGUAAUGGUAACGCGUCUCUAUCCUAAGGAAAAGACUGCGGGUUCGAGUCCCGUACGGAACG [C30U C31A G41A]
The yeast fitness of the first is higher: 0.548 for the first, no more than 0.5 for the second.

First: GUUCCGUUGGCGUAAUGGUAACGCGUCUCUUUCAUAAGGAGAAGACUGCGGGUUCGAGUCCCGUACGGACCG [C30U C31U C34A A70C]
Second: GUUCCGUUGGCGUAAUGGUAACGCGUCUCUCUCCUAAGGAGAAGACUGCGGGUUCGAGUCCCGUACGGUCCG [C30U A69U A70C]
The yeast fitness of the first is lower: no more than 0.5 for the first, 0.737 for the second.

GUUCCGUUGGCGUAAUGGUAACGCGUCUCUCUACUAAGGACUAGACUGCGGGUUCGAGUCCCGUACGGAACG [C30U C33A G41C A42U] and GUUCCGUUGGCGUAAUGGUAACGCGUCUCUCUCCUAAGGAGAAGACUGCGGGUUCGGGUGCCGUACGGAACG [C30U A57G C60G] cannot be ordered by yeast fitness: no more than 0.5 for the first, no more than 0.5 for the second.

Going from GUUCCGUUGGCGUAAUGGUAACGCGUCUCUCUCCUAAGGAGAAGACUGCGGGUUCGCGUCCCGUACGGAACG [C30U A57C] to GUUCCGUUGGCGUAAUGGUAACGCGUCUCUCUCCUAAGGGGAAGACUGCGGGUUCGAGUCCCGUACGGAACG [C30U A40G], the yeast fitness rises from 0.586 to 0.914.

Compared with GUUCCGUUGGCGUAAUGGUAACGCGUCUCUCUCCUAAGGUGAAGACUGCGGGUUCGAGUCCCGUACGGAACG [C30U A40U], GUUCCGUUGGCGUAAUGGUAACGCGUCUCUCUCCUAAGGCGAAGACUGCGGGUUCGAGUCCCGUACGGAACG [C30U A40C] is lower in yeast fitness: 0.965 for the first, 0.792 for the second.

GUUCCGUUGGCGUAAUGGUAACGCGUCUCUCUCCUAAGGCGCAGACUGCGGGUUCGAGUCCCGUACGUAACG [C30U A40C A42C G68U] and GUUCCGUUGGCGUAAUGGUAACGCGUCUCUCUACUAAGGAGAAGACUGCCGGUUGGAGUCCCGUACGGAACG [C30U C33A G50C C55G] cannot be ordered by yeast fitness: no more than 0.5 for the first, no more than 0.5 for the second.

Compared with GUUCCGUUGGCGUAAUGGUAACGCGUCUCUCUACUAAGGAGAAGACUGCGGGUUCGAGUCCCCCACGGAACG [C30U C33A G63C U64C], GUUCCGUUGGCGUAAUGGUAACGCGUCUCUCUCCUAAGGGGAAGACUGCGGGUUUGAGUCCCGCACGGAACG [C30U A40G C55U U64C] is higher in yeast fitness: no more than 0.5 for the first, 0.646 for the second.

Compared with GUUCCGUUGGCGUAAUGGUAACGCGUCUCUCUCCUAAGGAGCAGACUGCGGGUUCGAGUCCGGUAGGGAACG [C30U A42C C62G C66G], GUUCCGUUGGCGUAAUGGUAACGCGUCUCUGUCCUAAGGAGAAGACUGCGGGUUCGAGUCCCGUAUGGAACG [C30U C31G C66U] is higher in yeast fitness: no more than 0.5 for the first, 0.512 for the second.

Going from GUUCCGUUGGCGUAAUGGUAACGCGUCUCUCUCCUUAGGAGAAGACUGCGGGUUCGAGUCCCGUACGGAACG [C30U A36U] to GUUCCGUUGGCGUAAUGGUAACGCGUCUCUCUCCUGAGGAGAAGACUGCGGGUUCGAGUCCCGUACGGAACG [C30U A36G], the yeast fitness rises from 0.57 to 0.927.

GUUCCGUUGGCGUAAUGGUAACGCGUCUCUCUCCUAAGGAGCAGACUGCGGGUUCGAGUCCCGUACCGUACG [C30U A42C G67C A69U] and GUUCCGUUGGCGUAAUGGUAACGCGUCUCUCUCCUUAGGAGAAGACUGCGGGUUCGGGUCCCGUACGGAACG [C30U A36U A57G] cannot be ordered by yeast fitness: no more than 0.5 for the first, no more than 0.5 for the second.

First: GUUCCGUUGGCGUAAUGGUAACGCGUCUCUCUUCUAAGGAGAGGACUGCGGGUUCGAGUCCCGUACGGAACG [C30U C33U A43G]
Second: GUUCCGUUGGCGUAAUGGUAACGCGUCUCUCUCCUAAGGAGAUGACUGCGGGUUCGAGUCCUGUACGGAACG [C30U A43U C62U]
The yeast fitness of the first is lower: 0.569 for the first, 0.845 for the second.

First: GUUCCGUUGGCGUAAUGGUAACGCGUCUCUCUCCUAUGGAGAAGACUGCGGAUUCGAGUCGCGUACGGAACG [C30U A37U G52A C61G]
Second: GUUCCGUUGGCGUAAUGGUAACGCGUCUCUCUCCUACGGAGAAGAUUGCGGGUUCGAGUCCCGUACGGAACG [C30U A37C C46U]
The yeast fitness of the first is lower: no more than 0.5 for the first, 0.666 for the second.

GUUCCGUUGGCGUAAUGGUAACGCGUCUCUCUCCUAAGGAGAUGACUGCGGGUUCGAGUCGCGUACGGCACG [C30U A43U C61G A69C] and GUUCCGUUGGCGUAAUGGUAACGCGUCUCUCUCCUAAGGAGACGACUGCGGAUUCGAGUCCCGUAUGGAACG [C30U A43C G52A C66U] cannot be ordered by yeast fitness: no more than 0.5 for the first, no more than 0.5 for the second.
